Consider two molecules from ChEMBL document CHEMBL4020830, “Design, Synthesis, and Evaluation of a Novel Series of Indole Sulfonamide Peroxisome Proliferator Activated Receptor (PPAR) α/γ/δ Triple Activators: Discovery of Lanifibranor, a New Antifibrotic Clinical Candidate” (J Med Chem, 2018).

In brackets after ≈: the same amount, converted by molar mass. Activity calls are given as the source filed them. No cut-off for these calls is given here.

Data set [1] addresses T1, Peroxisome proliferator-activated receptor delta (Mus musculus) (UniProt P35396).
T1 sequence (whole entry): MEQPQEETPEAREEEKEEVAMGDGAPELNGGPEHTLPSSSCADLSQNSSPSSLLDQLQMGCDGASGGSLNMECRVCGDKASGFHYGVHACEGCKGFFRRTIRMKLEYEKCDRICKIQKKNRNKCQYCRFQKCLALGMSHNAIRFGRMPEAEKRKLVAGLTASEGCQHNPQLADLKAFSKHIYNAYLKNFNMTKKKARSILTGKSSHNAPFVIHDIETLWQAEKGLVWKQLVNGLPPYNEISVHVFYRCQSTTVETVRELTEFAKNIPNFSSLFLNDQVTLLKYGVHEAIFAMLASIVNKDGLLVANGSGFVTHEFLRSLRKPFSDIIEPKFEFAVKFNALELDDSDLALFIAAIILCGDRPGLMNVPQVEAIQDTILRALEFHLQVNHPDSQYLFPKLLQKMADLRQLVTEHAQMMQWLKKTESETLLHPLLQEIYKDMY
In words: Transactivation of PPARdelta in mouse C2C12 cells assessed increase in [14C]oleate beta-oxidation at 1 uM preincubated for 48 hrs followed by [14C]oleate addition during last 2 hrs of incubation period relative to control. It is filed as cell-based. In a few lines: (§1)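 Fatty acid beta-oxidation was used as the functional read-out. PPARα activity was tested in human hepatoma HuH7 cells and PPARδ activity in mouse myoblast C2C12 cells, at 1, 3, 10 and 30 µM. Values are % beta-oxidation, mean of at least 2 independent experiments run in triplicate, with single-experiment values flagged.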

The nature of data set [2]: AUC (infinity) in C57Bl6 mouse at 10 mg/kg, po administered as single oral dose. It counts as ADME, organism-based. As to conditions: in vivo. In a few lines: (§2)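 Single oral dose of 10 mg/kg in methyl cellulose vehicle given to C57Bl6 mice. Plasma was sampled over a 24 h period. […]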
Data set [3] deals with Mus musculus. In words: Reduction in plasma triglyceride level in C57Bl6/J mouse model of CCl4-induced liver fibrosis at 3 to 30 mg/kg, po qd for 3 weeks. It counts as functional, organism-based. In a few lines:
(§3)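 CCl4-induced liver fibrosis mice were dosed orally once daily at 3, 10 or 30 mg/kg for 3 weeks. Controls were CCl4-vehicle, vehicle oil and saline-injected groups. Liver collagen was scored by picrosirius red staining of histological sections. Plasma triglycerides and adiponectin were also measured. Analysis was one-way ANOVA with Dunnett's test.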

Data set [4] concerns the target T1, Peroxisome proliferator-activated receptor delta (Mus musculus). In words: Transactivation of PPARdelta in mouse C2C12 cells assessed increase in [14C]oleate beta-oxidation at 30 uM preincubated for 48 hrs followed by [14C]oleate addition during last 2 hrs of incubation period relative to control. It is filed as cell-based. In a few lines: as §1
A short description of data set [5]: Cmax in C57Bl6 mouse at 10 mg/kg, po administered as single oral dose. The settings on record: in vivo. It counts as ADME, organism-based. In a few lines: as §2
Data set [6] in a line: Tmax in C57Bl6 mouse at 10 mg/kg, po administered as single oral dose. It is filed as ADME, organism-based. The settings on record: in vivo. An outline of the steps:
as §2

For data set [7], the target named is T2, Peroxisome proliferator-activated receptor gamma (Homo sapiens) (UniProt P37231).
T2 sequence (whole entry): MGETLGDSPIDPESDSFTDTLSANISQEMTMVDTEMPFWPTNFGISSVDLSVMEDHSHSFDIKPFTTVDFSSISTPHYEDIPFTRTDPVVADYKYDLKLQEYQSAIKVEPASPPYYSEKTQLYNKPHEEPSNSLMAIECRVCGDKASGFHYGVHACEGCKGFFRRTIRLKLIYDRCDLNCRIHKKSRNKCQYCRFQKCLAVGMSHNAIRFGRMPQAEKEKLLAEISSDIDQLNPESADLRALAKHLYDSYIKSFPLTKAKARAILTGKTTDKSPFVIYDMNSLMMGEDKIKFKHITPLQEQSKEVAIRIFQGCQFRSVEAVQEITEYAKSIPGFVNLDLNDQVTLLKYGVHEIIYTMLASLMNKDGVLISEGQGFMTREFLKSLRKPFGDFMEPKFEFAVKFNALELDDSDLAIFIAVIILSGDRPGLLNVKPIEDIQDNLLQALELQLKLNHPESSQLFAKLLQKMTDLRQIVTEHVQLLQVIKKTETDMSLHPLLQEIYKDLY
The data set can be described thus: Transactivation of human GAL4-fused PPARgamma LBD expressed in African green monkey COS7 cells co-expressing 5Gal4 pGL3 TK Luc after overnight incubation by luciferase reporter gene assay relative to rosiglitazone. It is filed as cell-based. An outline of the steps:
(§4)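 Cell-based Gal-4 transactivation assay in COS-7 cells transfected with PPARα, PPARδ or PPARγ ligand-binding domain. EC50 and Emax were derived, with Emax as maximum activation in percent of control. EC50s are means of at least two independent experiments performed in triplicate.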
For orientation: In a reporter assay the amount or activity of a reporter protein is the signal.

The target of data set [8] is T3, Peroxisome proliferator-activated receptor alpha (Homo sapiens) (UniProt Q07869).
T3 sequence (whole entry): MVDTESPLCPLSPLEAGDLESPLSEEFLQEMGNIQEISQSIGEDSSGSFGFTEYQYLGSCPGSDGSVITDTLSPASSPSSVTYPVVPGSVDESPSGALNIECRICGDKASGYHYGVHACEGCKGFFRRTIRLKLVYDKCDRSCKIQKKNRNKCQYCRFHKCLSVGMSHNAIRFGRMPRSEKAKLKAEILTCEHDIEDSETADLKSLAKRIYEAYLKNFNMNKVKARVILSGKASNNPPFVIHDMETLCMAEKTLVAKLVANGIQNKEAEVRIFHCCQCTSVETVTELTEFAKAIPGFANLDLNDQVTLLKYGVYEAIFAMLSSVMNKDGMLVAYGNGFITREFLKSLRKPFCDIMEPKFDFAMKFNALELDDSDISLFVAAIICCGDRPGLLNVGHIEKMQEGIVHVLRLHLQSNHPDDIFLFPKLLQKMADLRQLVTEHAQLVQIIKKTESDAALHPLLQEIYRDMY
In words: Transactivation of human GAL4-fused PPARalpha LBD expressed in African green monkey COS7 cells co-expressing 5Gal4 pGL3 TK Luc after overnight incubation by luciferase reporter gene assay relative to fenofibric acid. It counts as cell-based. An outline of the steps:
as §4

The subject of data set [9] is Mus musculus. The data set can be described thus: Antifibrotic activity in C57Bl6/J mouse model of CCl4-induced liver fibrosis assessed as decrease in collagen deposition in liver administered po qd for 3 weeks by picrosirius red staining based assay. It counts as functional, organism-based. In a few lines: as §3
Data set [10] relates to Mus musculus. In words: Antidiabetic activity in C57BL/Ks mouse model of diabetic dyslipidemia assessed as decrease in plasma glucose level administered via oral gavage qd for 5 days measured 4 hrs post last dose. It is filed as functional. In a few lines: (§5)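 Homozygous male C57BL/Ks-db (db/db) mice were gavaged once daily at 10 or 30 mg/kg, for 5 or 10 days. Retro-orbital blood was drawn before treatment and 4 h after the last gavage. Glucose and triglycerides were measured in serum. Results are expressed as % variation on the final day versus the control group. Analysis was one-way ANOVA with Dunnett's test.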

Data set [11] has as its target T3, Peroxisome proliferator-activated receptor alpha (Homo sapiens). In words: Transactivation of PPARalpha in human HuH7 cells assessed increase in [14C]oleate beta-oxidation at 30 uM preincubated for 48 hrs followed by [14C]oleate addition during last 2 hrs of incubation period relative to control. It is filed as cell-based. In a few lines: as §1
A short description of data set [12]: Aqueous solubility in fasted state simulated intestinal fluid. It counts as physicochemical.
Data set [13] relates to Mus musculus. In words: Antidiabetic activity in C57BL/Ks mouse model of diabetic dyslipidemia assessed as decrease in plasma glucose level at 30 mg/kg, po qd administered via gavage for 10 days measured 4 hrs post last dose. It counts as functional, organism-based. An outline of the steps: as §5

The AUC(0-inf) is the area under the concentration-time curve extrapolated to infinity. The Cmax is the peak of the concentration-time curve. In general, Tmax refers to the time from dosing to the highest level. As usually defined, the solubility is the concentration that dissolves in the medium under given conditions. Consider `O=C(O)CCCc1cc2cc(Cl)ccc2n1S(=O)(=O)c1ccc2ncsc2c1` [LANIFIBRANOR], for which the Activity in data set [1] was 12%; in [4], 55%; in the data set on Mus musculus [9], “Dose-dependent effect”; in the data set on Mus musculus [10], “Dose-dependent effect”; in data set [11], 120%. The molecule also returned an AUC(0-inf) in data set [2] of 29400 ng·h/mL. Also, the outcome with Mus musculus [3] was Active. The peak level in data set [5] (Cmax) was 10700 ng/mL. For the same molecule, the Tmax in [6] came to 1 h. For the same molecule, the Emax in [7] was 79%; in data set [8], 106%. In [12], this molecule yielded a solubility of 8.7 µM (≈ 3.78 µg/mL).

For the molecule `O=C(O)CCc1cc2cc(Cl)ccc2n1S(=O)(=O)c1ccccc1`, the Activity is -6% in data set [1], 27% in data set [4] and 96% in [11]. In addition, the outcome in the data set with Mus musculus [13] was Active. This molecule also came in with an AUC(0-inf) in data set [2] of 37300 ng·h/mL. The molecule also came in with a Cmax in data set [5] of 14600 ng/mL. The Tmax in data set [6] came to 1 h. Moreover, the Emax turned out to be 43% in data set [7] and 101% in data set [8]. This molecule also displayed a solubility in data set [12] of 9 µM (≈ 3.27 µg/mL).
